Data on 71 compounds can be found in ChEMBL document CHEMBL4513216, “Probing the Open Global Health Chemical Diversity Library for Multistage-Active Starting Points for Next-Generation Antimalarials” (ACS Infect Dis, 2020).

A short description of the data set: Toxicity liver stage against HepG2, at 10uM. It is filed as cell-based. On the set-up: test concentration 10 uM, cell line HepG2-A16-CD81EGFP. To be noted: human, HepG2-A16-CD81EGFP cells; read-out: INHIBITION
Summed up:
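Uninfected HepG2-A16-CD81EGFP cells, 3 × 10^3 per well, 1536-well, plated on prespotted compound at 10 μM final, parasite-free screening media added to match infected plates; puromycin 10 μM positive, DMSO 0.5% negative; run in parallel with 48 h PbLuc assay at 37 °C, 5% CO2; viability by CellTiter-Glo luminescence, normalized to controls.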
Consider `CSc1ccc(C(=O)C2CCCN(C(=O)Cn3cnnn3)C2)cc1` (stereo unspecified), for which the cytotoxicity at 10 µM is -1.57%.
With `Cn1ccc2c(NC(=O)Cn3ncc4c(c3=O)CCCCC4)cccc21` the figure was 3.89%; with `O=C1CCC(c2ccc(Cl)cc2)=NN1CN1CCSCC1`, 34.4%; with `COc1ccc(S(=O)(=O)NCC(O)c2sccc2C)cc1C` (stereo unspecified), 1.69%.
Take `CC(C)NC(=O)N1CC[C@@H]2[C@@H]1CC(=O)N2Cc1cccnc1`: the cytotoxicity at 10 µM turned out to be 4.67%.
With `CC[C@H]1N(Cc2ccc(OC)cc2)CCC[C@]12CCC(=O)N2C` the figure was -5.6%; with `O=C(CC1CC1)N1CCCC2(CCC(=O)N2CC2CC2)CC1` (stereo unspecified), 0.964%; with `Cc1nc(CN2CCC3(CC2)NC(=O)CC3c2cccnc2)cs1` (stereo unspecified), -2.27%.
With `CCCN(CCC)c1ncc(S(=O)(=O)c2cccc(C)c2)c(N)n1` the figure was 11%; with `COc1cccc(-c2nc(C)c(C(=O)NC(CO)CCSC)s2)c1` (stereo unspecified), -7.71%.
`CC(=O)N1CCN(C(=O)c2cc(-n3cnnn3)ccc2Cl)CC1`: the cytotoxicity at 10 µM is 8.32%.
Turning to `c1ccc(OCC2CC3(CCN(Cc4ccncc4)CC3)CO2)nc1` (stereo unspecified), the cytotoxicity at 10 µM is -12.5%.
Then `CSCc1cccc(S(=O)(=O)N2CCSCC2)c1`, with 14.3%; and `CC1(C(=O)NCCCOc2ccccc2F)CC(=O)N2C=CC=CC2=N1` (stereo unspecified), with 2.28%; and `Oc1cc(CC2COCCN(CC3(O)CCOCC3)C2)ncn1` (stereo unspecified), with 8.08%.
Then `OCCN1CCCCC1c1cc[nH]n1` (stereo unspecified), with -1.71%.
On to `CC1CCc2n[nH]c(C(=O)NCCCc3ccco3)c2C1` (stereo unspecified), for which the cytotoxicity at 10 µM is -23.2%.
Consider `Cc1cnc(C2(C)CCN(Cc3csc(C)n3)CC2)s1`, for which the cytotoxicity at 10 µM is -16.1%.
Then `COCC(=O)N1CC(c2ccnc(Nc3ccc(C)cn3)n2)C1`, with -30.9%; and `CCC(=O)N1CCC(Cc2ccccc2-c2ccncc2)(C(=O)NC)C1` (stereo unspecified), with -16%; and `Cc1nc(Nc2nnc(C)s2)cc(C2CCCN2S(C)(=O)=O)n1` (stereo unspecified), with -11.9%.
For `Cc1ncncc1C(=O)N1CCC(O)(CN(C)Cc2ccc(F)cc2)C1` (stereo unspecified), the cytotoxicity at 10 µM is -7.16%.
On to `c1cnc2[nH]c(C3CCNCC3)c(CN3CCOCC3)c2c1`, for which the cytotoxicity at 10 µM was determined as 1.82%.
With `CCn1cc(CN2CCC(O)(Cn3nc(C)ccc3=O)CC2)cn1`, the cytotoxicity at 10 µM was -22.3%.
On to `OC1(CNc2ccc(F)cc2)CCNCC1`, for which the cytotoxicity at 10 µM turned out to be 2.4%.
Then `N#CCCN(C(=O)COC1CCCC1)C1CC1`, with -4.14%; and `CN(CCc1ccccn1)C(=O)Cn1cc(-c2ccccc2)nn1`, with 0.788%.
With `COc1ccc(F)cc1C(=O)N1CCn2c(nnc2C(F)(F)F)C1` the figure was -7.61%; with `O=C1CN(C(=O)c2cc(Cl)ccc2F)c2ccncc2N1`, 5.92%; with `CCc1nc2c(s1)C(N(C)C(C)=O)CCC2` (stereo unspecified), -11.6%.
In the case of `O=c1[nH]c(CCN2CCN(CC(F)(F)F)CC2)nc2ccccc12`, the cytotoxicity at 10 µM came out at 4.44%.
With `CC(CNC(=O)N1CCN(c2ncccn2)CC1)Cc1cccs1` (stereo unspecified) the figure was -7.9%; with `CC(=O)N1CCCN(C(C)C(=O)Nc2ccnn2C(C)C)CC1` (stereo unspecified), -6.22%; with `CC(C)N(C)S(=O)(=O)N1CCCC1CC(=O)c1cccs1` (stereo unspecified), 5.17%.
Then `Cc1cn2c(n1)CCC(NC(=O)CCOc1cccc(F)c1)C2` (stereo unspecified), with -3.42%.
Consider `NC(=O)NC(=O)CCN(Cc1ccccc1)CC1CCOCC1`, for which the cytotoxicity at 10 µM is -1.86%.
As for `O=C(c1cccc(Cl)c1Cl)N1CCN(CC(O)Cn2cccn2)CC1` (stereo unspecified), the cytotoxicity at 10 µM is -14.3%.
Then `CS(=O)(=O)CCSc1n[nH]c(-c2ccc3c(c2)CCC3)n1`, with -2.14%; and `Cn1nc(C(=O)N(CC(F)(F)F)c2cccc(Cl)c2)ccc1=O`, with 7.48%; and `CCNC(=O)CN1CCSC2(CCCCC2)C1`, with -2.64%.
Then `CCc1ccc(C(=O)NC(C)c2ccc(S(C)(=O)=O)c(F)c2)o1` (stereo unspecified), with 17.2%.
Then `CC(CN1CCOCC1)OC(=O)c1cccc2cn[nH]c12` (stereo unspecified), with -1.08%; and `Cc1ccc2nc(C)c(C)c(C(=O)N3CCS(=O)(=O)CC3)c2c1`, with 3.24%; and `CN(CCO)Cc1nnc(C2CCN(CC(C)(C)C)CC2)n1C`, with 1.89%.
For the compound `COc1cccc([C@@H](C)n2ccnc2-c2cc3n(n2)CCNC3)c1`, the cytotoxicity at 10 µM came to 3.09%.
As to `O=C(NC1CCCNC1=O)c1ccc2nc(-c3ccc(F)cc3)cn2c1` (stereo unspecified), the cytotoxicity at 10 µM was found to be 8.8%.
In the case of `CCN(Cc1cnn(C)c1)C[C@H]1CC[C@@H](Cc2ccc(C#N)cc2)O1`, the cytotoxicity at 10 µM came out at 5.78%.
With `Cc1ccc(N2C[C@H](O)[C@@H](N3CCN(c4ccccn4)CC3)C2)nn1` the figure was -0.442%; with `COc1ccc(-n2c(COC(C)C)n[nH]c2=O)cc1`, 3.45%; with `CN(C)c1nc2c(c(=O)[nH]1)CCN(C(=O)C1CCCO1)C2` (stereo unspecified), -43.3%.
In the case of `COc1cc(NCC(c2ccccn2)N2CCOCC2)ncn1` (stereo unspecified), the cytotoxicity at 10 µM was -49.1%.
For the compound `O=C(NC1CCCC1)N1C[C@H]2CN(c3ccccn3)C[C@@]2(C(=O)O)C1`, the cytotoxicity at 10 µM worked out at 6.12%.
Then `CCCc1ccc(CN2C[C@H]3C(=O)N(CC4CC4)C[C@@]3(C(=O)O)C2)o1`, with -3.86%; and `COc1ccccc1N1CCN(C(=O)CCn2ccnc2C)CC1(C)C`, with -26.7%.
Then `CC(O)CN1CCc2onc(C(c3ccccc3)c3ccccc3)c2C1` (stereo unspecified), with -1.49%; and `Cc1cc(C)n(NC(=O)c2cccc3c2OCC3)c(=O)c1`, with 1.91%.
Regarding `CCc1noc(C)c1-c1nc(Cc2cccs2)nn1C1CCN(C)CC1`, the cytotoxicity at 10 µM was -17.3%.
As for `Cc1nc(C)n(C2CCCN(C(=O)c3ccc(F)c(F)c3)C2)n1` (stereo unspecified), the cytotoxicity at 10 µM is -11.9%.
With `Cc1ncsc1C(=O)N(Cc1cccs1)C1CC1` the figure was -6.13%.
With `CC(C)N1CC(C(=O)NCc2cccnc2-n2cccn2)CC1=O` (stereo unspecified) the figure was -10.8%; with `CC(C)(C)n1cc(C(=O)N2CCN(Cc3ccco3)CC2)cn1`, -7.36%; with `Cc1nc(C)n(CC2CCCCN2Cc2nnc(C3CC3)o2)n1` (stereo unspecified), -10.7%.
With `CC(C)c1nn(C)c(N(C)C)c1CNCC(O)c1ccccc1F` (stereo unspecified) the figure was -5.87%; with `CN(Cc1ccsc1)C(=O)c1cccc(F)c1`, -2.45%; with `CC(C)CN1CCN(C(=O)Nc2cc(C(F)(F)F)c[nH]c2=O)CC1`, -3.43%.
For `CCOCC(O)CN1CCN(C(=O)c2cccnc2OC)CC1` (stereo unspecified), the cytotoxicity at 10 µM was -4.71%.
Regarding `CC(C)CN1CCC2(CC1)CN(C(=O)C(C)C)C2`, the cytotoxicity at 10 µM is -2.16%.
With `COCCN1CC[C@@H](O)[C@@H]1Cc1ccccc1` the figure was 3.67%; with `Cc1ccc(CN2CCC3(CC2)CCN(C(=O)c2cccn2C)C3)cc1`, -2.6%; with `Cn1cnnc1SCC(=O)N1C[C@@H]2CC[C@H]1CN(Cc1cccnc1)C2`, -2.82%.
On to `O=C(c1ccccn1)N1C[C@H]2CC[C@@H](C1)N(C(=O)CCC(F)(F)F)C2`, for which the cytotoxicity at 10 µM stood at 4.37%.
